In brackets after ≈: the same amount, converted by molar mass.
Columns and labels:
HCT-116 [1] = experiment: Cytotoxicity against human HCT116 cells at 1 uM; format: cell-based; conditions: hct-116, 1 µM
Staphylococcus aureus [2] = experiment: Antibacterial activity against Staphylococcus aureus ATCC 25923 after 18 hrs by broth microdilution method; format: functional
Procedure, shortened: (§1)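 MIC by broth microdilution per ISO 20776-1:2006 and CLSI M07-A8. Inoculum 10^6 cfu/ml in Mueller-Hinton broth with compound serially diluted, final concentrations 2 to 128 ug/ml, duplicate rows, no-drug growth control. Incubation 18 h at 37 °C. MIC taken as lowest concentration giving complete inhibition of visible growth. Each compound tested at least twice.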

[3] = system: Staphylococcus epidermidis; experiment: Antibacterial activity against Staphylococcus epidermidis CIP 103627 after 18 hrs by broth microdilution method; format: functional; procedure, shortened: as §1
Staphylococcus aureus [4] = experiment: Antibacterial activity against Staphylococcus aureus ATCC 9144 after 18 hrs by broth microdilution method; format: functional; procedure, shortened: as §1
Staphylococcus aureus [5] = experiment: Antibacterial activity against Staphylococcus aureus ATCC 29213 after 18 hrs by broth microdilution method; format: functional; procedure, shortened: as §1
MRC5 [6] = experiment: Cytotoxicity against human MRC5 cells at 10 uM; format: cell-based; conditions: mrc5, 10 µM
[7] = system: Staphylococcus epidermidis; experiment: Antibacterial activity against Staphylococcus epidermidis CIP 81.55 after 18 hrs by broth microdilution method; format: functional; procedure, shortened: as §1
Staphylococcus aureus [8] = experiment: Antibacterial activity against Staphylococcus aureus ATCC 6538 after 18 hrs by broth microdilution method; format: functional; procedure, shortened: as §1
Staphylococcus aureus [9] = experiment: Antibacterial activity against Staphylococcus aureus CIP 103428 after 18 hrs by broth microdilution method; format: functional; procedure, shortened: as §1
KB [10] = experiment: Cytotoxicity against human KB cells at 1 uM; format: cell-based
Staphylococcus aureus [11] = experiment: Antibacterial activity against Staphylococcus aureus CIP 65.6 after 18 hrs by broth microdilution method; format: functional; procedure, shortened: as §1
[12] = system: Staphylococcus epidermidis; experiment: Antibacterial activity against Staphylococcus epidermidis ATCC 12228 after 18 hrs by broth microdilution method; format: functional; procedure, shortened: as §1
MRC5 [13] = experiment: Cytotoxicity against human MRC5 cells at 1 uM; format: cell-based; conditions: mrc5, 1 µM
HCT-116 [14] = experiment: Cytotoxicity against human HCT116 cells at 10 uM; format: cell-based; conditions: hct-116, 10 µM
KB [15] = experiment: Cytotoxicity against human KB cells at 10 uM; format: cell-based
Staphylococcus aureus [16] = experiment: Antibacterial activity against methicillin-resistant Staphylococcus aureus ATCC 33592 after 18 hrs by broth microdilution method; format: functional
Procedure, shortened: (§2)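 Broth microdilution following ISO 20776-1:2006 and CLSI M07-A8, in Mueller-Hinton broth. Inoculum was 10^6 cfu/ml, with compound serial dilutions spanning 2 to 128 ug/ml and a compound-free growth control well. Plates were incubated 18 h at 37 °C. MIC was the lowest concentration giving complete inhibition of visible growth. Each compound was tested at least twice.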

Escherichia coli = experiment: Antibacterial activity against Escherichia coli ATCC 25922 after 18 hrs by broth microdilution method; format: functional; procedure, shortened: as §2
Staphylococcus aureus [17] = experiment: Antibacterial activity against vancomycin intermediate Staphylococcus aureus […] after 18 hrs by broth microdilution method; format: functional; procedure, shortened: as §2
Staphylococcus aureus [18] = experiment: Antibacterial activity against methicillin-resistant Staphylococcus aureus CIP 65.25 after 18 hrs by broth microdilution method; format: functional; procedure, shortened: as §2
Streptococcus pneumoniae [19] = experiment: Antibacterial activity against Streptococcus pneumoniae ATCC 6303 after 18 hrs by broth microdilution method; format: functional; conditions: ATCC 6303, 18 h
Procedure, shortened: (§3)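 MIC by broth microdilution per ISO 20776-1:2006 and CLSI M07-A8. Inoculum 10^6 cfu/ml in Mueller-Hinton broth […]. Compound serially diluted, final 2 to 128 ug/ml, duplicate rows, no-drug growth control. Read after 18 h at 37 °C as lowest concentration fully inhibiting visible growth. At least two experiments.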

Streptococcus pneumoniae [20] = experiment: Antibacterial activity against Streptococcus pneumoniae ATCC 49619 after 18 hrs by broth microdilution method; format: functional; conditions: ATCC 49619, 18 h; procedure, shortened: as §3

Row | Compound | Activity (HCT-116 [1]) | MIC (Staphylococcus aureus [2]; ATCC 25923, 18 h) | MIC ([3]; CIP 103627, 18 h) | MIC (Staphylococcus aureus [4]; ATCC 9144, 18 h) | MIC (Staphylococcus aureus [5]; ATCC 29213, 18 h) | Activity (MRC5 [6]) | MIC ([7]; CIP 81.55, 18 h) | MIC (Staphylococcus aureus [8]; ATCC 6538, 18 h) | MIC (Staphylococcus aureus [9]; CIP 103428, 18 h) | Activity (KB [10]) | MIC (Staphylococcus aureus [11]; CIP 65.6, 18 h) | MIC ([12]; ATCC 12228, 18 h) | Activity (MRC5 [13]) | Activity (HCT-116 [14]) | Activity (KB [15]) | MIC (Staphylococcus aureus [17]) | other results
1 | CC(C)CC(NO)c1c[nH]c2ccc(I)cc12 (stereo not given) | Non-toxic | 32 µg/mL (≈ 93 µM) | 16 µg/mL (≈ 46.5 µM) | 32 µg/mL (≈ 93 µM) | 32 µg/mL (≈ 93 µM) | Non-toxic | 16 µg/mL (≈ 46.5 µM) | 32 µg/mL (≈ 93 µM) | 32 µg/mL (≈ 93 µM) | Non-toxic | 32 µg/mL (≈ 93 µM) | 16 µg/mL (≈ 46.5 µM) | Non-toxic | Non-toxic | Non-toxic |  | 
2 | GENTAMICIN |  |  |  |  |  |  |  |  |  |  |  |  |  |  |  | > 64 µg/mL | MIC (Staphylococcus aureus [2]): 0.125 µg/mL; MIC (Staphylococcus aureus [16]): 0.25 µg/mL; MIC [3]: 0.125 µg/mL; MIC (Escherichia coli): 1 µg/mL; MIC (Staphylococcus aureus [4]): 0.125 µg/mL; MIC (Staphylococcus aureus [5]): 0.125 µg/mL; MIC [7]: 0.125 µg/mL; MIC (Staphylococcus aureus [8]): 0.125 µg/mL; MIC (Staphylococcus aureus [9]): 0.125 µg/mL; MIC (Staphylococcus aureus [11]): 0.125 µg/mL; MIC (Staphylococcus aureus [18]): 0.25 µg/mL; MIC [12]: 0.125 µg/mL
3 | CC(NO)c1c[nH]c2ccc(I)cc12 (stereo not given) | Non-toxic | 64 µg/mL (≈ 212 µM) | 32 µg/mL (≈ 106 µM) | 64 µg/mL (≈ 212 µM) | 64 µg/mL (≈ 212 µM) | Non-toxic | 32 µg/mL (≈ 106 µM) | 64 µg/mL (≈ 212 µM) | 64 µg/mL (≈ 212 µM) | Non-toxic | 64 µg/mL (≈ 212 µM) | 32 µg/mL (≈ 106 µM) | Non-toxic | Non-toxic | Non-toxic |  | 
4 | CC(C)CC(NO)c1c[nH]c2ccc(Br)cc12 (stereo not given) | Non-toxic | 32 µg/mL (≈ 108 µM) | 16 µg/mL (≈ 53.8 µM) | 32 µg/mL (≈ 108 µM) | 32 µg/mL (≈ 108 µM) | Non-toxic | 16 µg/mL (≈ 53.8 µM) | 32 µg/mL (≈ 108 µM) | 32 µg/mL (≈ 108 µM) | Non-toxic | 32 µg/mL (≈ 108 µM) | 16 µg/mL (≈ 53.8 µM) | Non-toxic | Non-toxic | Non-toxic |  | 
5 | CC(C)(C)OC(=O)NCC(c1c[nH]c2cc(Br)ccc12)N(O)Cc1ccccc1 (stereo not given) | Non-toxic | 8 µg/mL (≈ 17.4 µM) | 16 µg/mL (≈ 34.8 µM) | 8 µg/mL (≈ 17.4 µM) | 8 µg/mL (≈ 17.4 µM) | Non-toxic | 16 µg/mL (≈ 34.8 µM) | 8 µg/mL (≈ 17.4 µM) | 8 µg/mL (≈ 17.4 µM) | Non-toxic | 8 µg/mL (≈ 17.4 µM) | 16 µg/mL (≈ 34.8 µM) | Non-toxic | Non-toxic | Non-toxic | 16 µg/mL (≈ 34.8 µM) | MIC (Staphylococcus aureus [16]; ATCC 33592, 18 h): 16 µg/mL (≈ 34.8 µM); MIC (Streptococcus pneumoniae [19]): > 128 µg/mL; MIC (Staphylococcus aureus [18]; CIP 65.25, 18 h): 16 µg/mL (≈ 34.8 µM); MIC (Streptococcus pneumoniae [20]): > 128 µg/mL
6 | CC(C)CC(c1c[nH]c2ccccc12)N(O)Cc1ccccc1 (stereo not given) | Non-toxic | 32 µg/mL (≈ 104 µM) | 16 µg/mL (≈ 51.9 µM) | 32 µg/mL (≈ 104 µM) | 32 µg/mL (≈ 104 µM) | Non-toxic | 16 µg/mL (≈ 51.9 µM) | 32 µg/mL (≈ 104 µM) | 32 µg/mL (≈ 104 µM) | Non-toxic | 32 µg/mL (≈ 104 µM) | 16 µg/mL (≈ 51.9 µM) | Non-toxic | Non-toxic | Non-toxic |  | 
7 | CC(C)(C)OC(=O)NCC(c1c[nH]c2cc(Cl)ccc12)N(O)Cc1ccccc1 (stereo not given) | Non-toxic | 16 µg/mL (≈ 38.5 µM) | 16 µg/mL (≈ 38.5 µM) | 16 µg/mL (≈ 38.5 µM) | 16 µg/mL (≈ 38.5 µM) |  | 16 µg/mL (≈ 38.5 µM) | 16 µg/mL (≈ 38.5 µM) | 16 µg/mL (≈ 38.5 µM) | Non-toxic | 16 µg/mL (≈ 38.5 µM) | 16 µg/mL (≈ 38.5 µM) | Non-toxic |  |  | 16 µg/mL (≈ 38.5 µM) | MIC (Staphylococcus aureus [16]; ATCC 33592, 18 h): 16 µg/mL (≈ 38.5 µM); MIC (Streptococcus pneumoniae [19]): > 128 µg/mL; MIC (Staphylococcus aureus [18]; CIP 65.25, 18 h): 16 µg/mL (≈ 38.5 µM); MIC (Streptococcus pneumoniae [20]): > 128 µg/mL

Source: ChEMBL document CHEMBL1777764, “Synthesis and evaluation of 1-(1H-indol-3-yl)ethanamine derivatives as new antibacterial agents” (Bioorg Med Chem, 2011)
